Results from ChEMBL document CHEMBL1833961, “Homology modeling in tandem with 3D-QSAR analyses: a computational approach to depict the agonist binding site of the human CB2 receptor” (Eur J Med Chem, 2011).

Tests used:
Format in all cases: cell-based
[1] = molecular target: T1, Cannabinoid receptor 2 (Homo sapiens, UniProt P34972); assay: Displacement of [3H]-WIN 55,212-2 from human CB2 receptor expressed in human HEK293 cells after 90 mins by radioligand assay
[2] = molecular target: T2, Cannabinoid receptor 1 (Homo sapiens, UniProt P21554); assay: Displacement of [3H]-CP-55,940 from human CB1 receptor expressed in human HEK293 cells at 10 uM after 90 mins by radioligand assay
How it was run: (§1)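 Percent displacement of [3H]-CP 55,940 (0.5 nM) from human recombinant CB1 in HEK-293 cell membranes (Bmax 2.5 pmol/mg protein), with a single inhibitor concentration of 1 or 10 µM. Incubation was 90 min at 30 °C, and nonspecific binding was defined with 10 uM WIN 55212-2.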

[3] = molecular target: T2, Cannabinoid receptor 1; assay: Displacement of [3H]-CP-55,940 from human CB1 receptor expressed in human HEK293 cells after 90 mins by radioligand assay
How it was run: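 Membranes from HEK-293 cells transfected with human recombinant CB1 (Bmax 2.5 pmol/mg protein) were incubated with 0.14 nM [3H]-CP-55,940 (Kd 0.18 nM) and increasing compound concentrations for 90 min at 30 °C. Nonspecific binding was defined with 10 uM WIN 55212-2. Ki was calculated from IC50 by Cheng–Prusoff.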

[4] = molecular target: T1, Cannabinoid receptor 2; assay: Displacement of [3H]-WIN 55,212-2 from human CB2 receptor expressed in human HEK293 cells at 10 uM after 90 mins by radioligand assay
[5] = molecular target: T1, Cannabinoid receptor 2; assay: Displacement of [3H]-WIN 55,212-2 from human CB2 receptor expressed in human HEK293 cells at 1 uM after 90 mins by radioligand assay
[6] = molecular target: T2, Cannabinoid receptor 1; assay: Displacement of [3H]-CP-55,940 from human CB1 receptor expressed in human HEK293 cells at 1 uM after 90 mins by radioligand assay; how it was run: as §1

T1 sequence (P34972 whole entry): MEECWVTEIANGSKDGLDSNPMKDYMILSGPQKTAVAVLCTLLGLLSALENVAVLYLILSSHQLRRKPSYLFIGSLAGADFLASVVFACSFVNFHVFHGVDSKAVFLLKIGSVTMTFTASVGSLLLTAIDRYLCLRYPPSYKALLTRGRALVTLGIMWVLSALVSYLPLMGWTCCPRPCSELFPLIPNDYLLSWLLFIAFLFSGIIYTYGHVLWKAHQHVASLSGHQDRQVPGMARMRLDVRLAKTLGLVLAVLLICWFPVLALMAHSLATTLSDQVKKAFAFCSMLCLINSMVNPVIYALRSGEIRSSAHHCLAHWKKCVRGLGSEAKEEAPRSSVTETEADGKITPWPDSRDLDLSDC
T2 sequence (P21554 whole entry): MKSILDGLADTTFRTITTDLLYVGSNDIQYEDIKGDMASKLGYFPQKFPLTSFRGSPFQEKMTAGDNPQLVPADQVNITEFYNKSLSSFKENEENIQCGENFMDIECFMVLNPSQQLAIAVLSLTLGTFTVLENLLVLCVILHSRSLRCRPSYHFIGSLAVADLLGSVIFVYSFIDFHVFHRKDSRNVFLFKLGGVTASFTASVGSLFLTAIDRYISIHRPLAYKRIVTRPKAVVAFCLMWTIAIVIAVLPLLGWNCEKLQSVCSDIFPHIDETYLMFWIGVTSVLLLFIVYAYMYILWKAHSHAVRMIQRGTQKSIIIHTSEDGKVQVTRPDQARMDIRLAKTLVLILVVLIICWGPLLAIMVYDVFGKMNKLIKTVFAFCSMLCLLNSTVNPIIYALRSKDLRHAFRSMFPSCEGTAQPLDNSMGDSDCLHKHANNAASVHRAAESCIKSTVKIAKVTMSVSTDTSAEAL

Row | SMILES | Ki ([1]; read-out: pKi (converted)) [nM] | Activity [2] [%] | IC50 [3] [nM] | Ki [3] [nM] | IC50 [1] [nM] | Ki ([1]; read-out: Ki) [nM] | Activity [4] [%] | Activity [5] [%] | Activity [6] [%]
1 | CC1(C)C(C(=O)c2cn(CC3CCOCC3)c3c(CC4CCOCC4)c4c(cc23)OCO4)C1(C)C | 1.02 | – | – | – | – | – | – | – | –
2 | CCOC(=O)/C(=C/c1cn(CCN2CCCCC2)c2ccccc12)C(=O)c1ccccc1 | – | 25.1 | > 10000 | > 10000 | 5480 | 1390 | 70.8 | – | –
3 | N#C/C(=C\c1cn(CCN2CCCCC2)c2ccccc12)S(=O)(=O)c1ccccc1 | – | 83 | – | – | – | 7.5 | 101 | – | –
4 | CCOC(=O)/C(=C/c1cn(CCN2CCOCC2)c2ccccc12)C(=O)c1ccccc1 | – | 43.2 | > 10000 | > 10000 | 6220 | 1580 | 66 | – | –
5 | N#C/C(=C\c1cn(CCN2CCOCC2)c2ccccc12)S(=O)(=O)c1ccccc1 | – | – | 155 | 62 | 40.1 | 10.2 | – | 95.9 | 85
